Measured values: ChEMBL document CHEMBL4402581, “Monohydrazone Based G-Quadruplex Selective Ligands Induce DNA Damage and Genome Instability in Human Cancer Cells” (J Med Chem, 2020)
The source made the active and inactive calls. No cut-off for these calls is given here.

Columns and labels:
Quadruplex DNA [1] = assay: Effect on human Tel23 G4 quadruplex DNA architecture at 10 mol.equiv by circular dichroism spectral analysis; assay type: nucleic-acid assay
How it was run: (§1)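 CD spectra of 15 μM G4s or 30 μM hairpin in 20 mM K phosphate pH 7.0 with 5 mM KCl, after annealing. Recorded at 20 °C over 230–360 nm, three scans averaged, buffer baseline subtracted. Ligand was added at 10 mol equiv to the folded DNA from a 10 mM DMSO stock.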

Quadruplex DNA [2] = assay: Stabilization of c-Kit2 G4 quadruplex DNA assessed as change in melting temperature at 10 mol.equiv by circular dichroism melting assay; assay type: nucleic-acid assay
How it was run: (§2)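 CD melting from 20 to 100 °C at 1 °C/min, monitored at 264 nm (c-Kit1, c-Kit2, c-Myc, Tel23-p), 287 nm (Tel23-h) or 280 nm (hairpin). Ligand was at 10 mol equiv with folded DNA (15 μM G4, 30 μM hairpin). ΔTm is Tm with ligand minus Tm without, from curve fits, averaged over triplicates.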

Quadruplex DNA [3] = assay: Effect on c-Myc G4 quadruplex DNA architecture at 10 mol.equiv by circular dichroism spectral analysis; assay type: nucleic-acid assay; how it was run: as §1
[4] = Effect on hairpin-duplex DNA architecture at 10 mol.equiv by circular dichroism spectral analysis; how it was run: as §1
Quadruplex DNA [5] = assay: Stabilization of parallel Tel23 G4 quadruplex DNA assessed as change in melting temperature at 10 mol.equiv by circular dichroism melting assay; assay type: nucleic-acid assay; how it was run: as §2
Quadruplex DNA [6] = assay: Effect on c-Kit2 G4 quadruplex DNA architecture at 10 mol.equiv by circular dichroism spectral analysis; assay type: nucleic-acid assay; how it was run: as §1
Quadruplex DNA [7] = assay: Effect on c-Kit1 G4 quadruplex DNA architecture at 10 mol.equiv by circular dichroism spectral analysis; assay type: nucleic-acid assay; how it was run: as §1
Quadruplex DNA [8] = assay: Stabilization of c-Kit1 G4 quadruplex DNA assessed as change in melting temperature at 10 mol.equiv by circular dichroism melting assay; assay type: nucleic-acid assay; how it was run: as §2
Quadruplex DNA [9] = assay: Stabilization of human Tel23 G4 quadruplex DNA assessed as change in melting temperature at 10 mol.equiv by circular dichroism melting assay; assay type: nucleic-acid assay; how it was run: as §2
[10] = Stabilization of hairpin-duplex DNA assessed as change in melting temperature at 10 mol.equiv by circular dichroism melting assay; how it was run: as §2
Quadruplex DNA [11] = assay: Effect on parallel Tel23 G4 quadruplex DNA architecture at 10 mol.equiv by circular dichroism spectral analysis; assay type: nucleic-acid assay; how it was run: as §1
Quadruplex DNA [12] = assay: Stabilization of c-Myc G4 quadruplex DNA assessed as change in melting temperature at 10 mol.equiv by circular dichroism melting assay; assay type: nucleic-acid assay; how it was run: as §2
HeLa [13] = assay: Cytotoxicity against human HeLa cells assessed as reduction in cell viability incubated for 24 hrs followed by 48 hrs of recovery in drug free medium by MTT assay; assay type: functional, cell-based
How it was run: (§3)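 Cells grown in DMEM with 10% FBS and 1% glutamine at 37 °C, 5% CO2, and seeded 25 × 10^4 per well. Treatment began 24 h after seeding and lasted 1 or 24 h, followed by 48 h in drug-free medium. MTT was added for 1 h at 37 °C, then DMSO solubilization and absorbance at 595 nm. IC50 came from linear regression; two independent experiments, each in triplicate.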

HeLa [14] = assay: Cytotoxicity against human HeLa cells assessed as reduction in cell viability incubated for 1 hr followed by 48 hrs of recovery in drug free medium by MTT assay; assay type: functional, cell-based; how it was run: as §3
U2OS [15] = assay: Induction of DNA:RNA hybrid formation in human U2OS cells assessed as increase in R loop formation at 10 uM incubated for 60 mins by S9.6 immunofluorescence microscopy; assay type: functional, cell-based
How it was run: (§4)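 U2OS cells were treated at 10 μM for 5–60 min, 24 h after seeding, then fixed in cold methanol and permeabilized with acetone. Stained with S9.6 antibody and anti-nucleolin. The nucleolar signal was subtracted from total nuclear S9.6 fluorescence, and values were normalized to the untreated mean; two biological replicates.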

U2OS [16] = assay: Induction of DNA damage in human U2OS cells assessed as increase in gammaH2AX phosphorylation at S139 at 10 uM incubated for 4 hrs by immunofluorescence microscopy; assay type: functional, cell-based
How it was run: (§5)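 U2OS cells were treated with 10 μM for 4 h, pre-extracted 3 min with CSK buffer containing 0.5% Triton X-100, and fixed in 2% paraformaldehyde. Co-stained 1 h for 53BP1 and γH2AX, with DAPI counterstain. Foci were counted per nucleus and normalized to the untreated mean, across three biological replicates.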

U2OS [17] = assay: Cytotoxicity against human U2OS cells assessed as reduction in cell viability incubated for 24 hrs followed by 48 hrs of recovery in drug-free medium by MTT assay; assay type: functional, cell-based; how it was run: as §3
U2OS [18] = assay: Cytotoxicity against human U2OS cells assessed as reduction in cell viability incubated for 1 hr followed by 48 hrs of recovery in drug free medium by MTT assay; assay type: functional, cell-based; how it was run: as §3
Quadruplex DNA [19] = assay: Stabilization of G4 quadruplex DNA in human U2OS cells assessed as colocalization of TRF2/[…] foci at 10 uM incubated for 24 hrs by immunofluorescence microscopy (reference value: 18.4 +/- 2.81%); assay type: cell-based
Quadruplex DNA [20] = assay: Stabilization of G4 quadruplex DNA in human U2OS cells assessed as TRF2 foci per cell at 10 uM incubated for 24 hrs by immunofluorescence microscopy (reference value: 15.8 +/- 2.6%); assay type: cell-based
Quadruplex DNA [21] = assay: Stabilization of G4 quadruplex DNA in human U2OS cells assessed as increase in number of G4 foci at 10 uM incubated for 24 hrs by immunofluorescence microscopy; assay type: cell-based
U2OS [22] = assay: Induction of DNA damage in human U2OS cells assessed as increase in phosphorylated 53BPI foci colocalization with gammaH2AX foci at 10 uM incubated for 4 hrs by immunofluorescence microscopy; assay type: functional, cell-based; how it was run: as §5
U2OS [23] = assay: Induction of genome instability in human U2OS cells assessed as increase in micronuclei formation at 10 uM incubated for 24 hrs by immunofluorescence microscopy; assay type: functional, cell-based
How it was run: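 U2OS cells were treated for 24 h, fixed in 4% paraformaldehyde, permeabilized with 0.5% Triton X-100, and stained with DAPI. Micronuclei were counted per 100 cells.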

U2OS [24] = assay: Induction of DNA:RNA hybrid formation in human U2OS cells assessed as increase in R loop formation at 10 uM incubated for 30 mins by S9.6 immunofluorescence microscopy; assay type: functional, cell-based; how it was run: as §4

Activity (Quadruplex DNA [1]) | Activity (Quadruplex DNA [2]) | Activity (Quadruplex DNA [3]) | Activity [4] | Activity (Quadruplex DNA [5]) | Activity (Quadruplex DNA [6]) | Activity (Quadruplex DNA [7]) | Activity (Quadruplex DNA [8]) | Activity (Quadruplex DNA [9]) | ΔTm [10] [°C] | Activity (Quadruplex DNA [11]) | Activity (Quadruplex DNA [12]) | Structure (SMILES) | further results
inactive | Active | inactive | inactive | Active | inactive | inactive | Active | Active |  | inactive | Active | N=C(N)N/N=C/c1c(Cl)n(C/C=C/c2ccccc2)c2ccccc12 | Activity [10]: Active
inactive | Active | inactive | inactive | Active | inactive | inactive | Active | Active | > 2 | inactive | Active | N=C(N)N/N=C/c1cccc(/C=C2/C(=O)Nc3c2ccc2ccccc32)c1 | 
inactive | Active | inactive | inactive | Active | inactive | inactive | Active | Active | > 2 | inactive | Active | O=C1Nc2ccc(Cl)cc2/C1=C\c1cccc(/C=N/NC2=NCCN2)c1 | 
inactive | Active | inactive | inactive | Active | inactive | inactive | Active | Active | > 2 | inactive | Active | O=C1Nc2c(ccc3ccccc23)/C1=C\c1cccc(/C=N/NC2=NCCN2)c1 | 
inactive | Active | inactive | inactive | Active | inactive | inactive | Active | Active | > 2 | inactive | Active | Cc1cc2c(cc1O)/C(=C\c1cccc(/C=N/NC(=N)N)c1)C(=O)N2 | 
inactive | Active | inactive | inactive | Active | inactive | inactive | Active | Active |  | inactive | Active | N=C(N)N/N=C/c1cn(C/C=C/c2ccccc2)c2ccccc12 | Activity [10]: Active
inactive | Active | inactive | inactive | Active | inactive | inactive | Active | Active |  | inactive | Active | Cc1cc2c(cc1O)/C(=C\c1cccc(/C=N/NC3=NCCN3)c1)C(=O)N2 | Activity [10]: Active
inactive | Active | inactive | inactive | Active | inactive | inactive | Active | Active | > 2 | inactive | Active | N=C(N)N/N=C/c1cccc(/C=C2/C(=O)Nc3ccc(Cl)cc32)c1 | 

More lines, now with the values behind:

Structure (SMILES) | Activity (Quadruplex DNA [1]) | Activity (Quadruplex DNA [2]) | Activity (Quadruplex DNA [3]) | Activity [4] | Activity (Quadruplex DNA [5]) | Activity (Quadruplex DNA [6]) | Activity (Quadruplex DNA [7]) | Activity (Quadruplex DNA [8]) | Activity (Quadruplex DNA [9]) | ΔTm [10] [°C] | Activity (Quadruplex DNA [11]) | Activity (Quadruplex DNA [12]) | further results
Nc1ccn2c(/C=N/NC3=NCCN3)c(-c3ccccc3)nc2n1 | inactive | Active | inactive | inactive | Active | inactive | inactive | Active | Active | > 2 | inactive | Active | 
COc1cc2c(/C=N/NC(=N)N)c(Cl)[nH]c2cc1C | inactive | Active | inactive | inactive | Active | inactive | inactive | Active | Active | > 2 | inactive | Active | 
N=C(N)N/N=C/c1cn(Cc2ccccc2)c2ccccc12 | inactive | Active | inactive | inactive | Active | inactive | inactive | Active | Active | > 2 | inactive | Active | 
COc1cc2c(/C=N/NC(=N)N)c(Cl)n(C)c2cc1C | inactive | Active | inactive | inactive | Active | inactive | inactive | Active | Active | > 2 | inactive | Active | 
COc1cc2c(/C=N/NC(=N)N)c[nH]c2cc1C | inactive | Active | inactive | inactive | Active | inactive | inactive | Active | Active | > 2 | inactive | Active | 
N=C(N)N/N=C/c1c(-c2ccccc2)nc2nc(N)ccn12 | inactive | inactive | inactive | inactive | inactive | inactive | inactive | inactive | inactive |  | inactive | inactive | IC50 (HeLa [13]): > 50 µM; IC50 (HeLa [14]): > 100 µM; Activity (U2OS [15]): Active; Activity (U2OS [16]): Active; IC50 (U2OS [17]): > 50 µM; IC50 (U2OS [18]): > 100 µM; Activity (Quadruplex DNA [19]): 10.1%; Activity (Quadruplex DNA [20]): 15.3%; Activity (Quadruplex DNA [21]): inactive; Activity (U2OS [22]): Active; Activity (U2OS [23]): Active; Activity (U2OS [24]): Active; Activity [10]: inactive
CN(C)c1ccc(Nc2c3ccc(NC(=O)CCN4CCCC4)cc3nc3cc(NC(=O)CCN4CCCC4)ccc23)cc1 |  |  |  |  |  |  |  |  |  |  |  |  | Activity (Quadruplex DNA [19]): 15.2%; Activity (Quadruplex DNA [20]): 19.1%; Activity (Quadruplex DNA [21]): Active
